The results in this text go back to ChEMBL document CHEMBL4732017, “Discovery, affinity maturation and multimerization of small molecule ligands against human tyrosinase and tyrosinase-related protein 1” (RSC Med Chem, 2021).

SMILES strings stand for the structures. Active and inactive are the calls of the source. The calls are words filed in the database; no cut-off is given here.

Experiment [1] concerns the target T1, Tyrosinase (Homo sapiens) (UniProt P14679).
T1 sequence (whole entry): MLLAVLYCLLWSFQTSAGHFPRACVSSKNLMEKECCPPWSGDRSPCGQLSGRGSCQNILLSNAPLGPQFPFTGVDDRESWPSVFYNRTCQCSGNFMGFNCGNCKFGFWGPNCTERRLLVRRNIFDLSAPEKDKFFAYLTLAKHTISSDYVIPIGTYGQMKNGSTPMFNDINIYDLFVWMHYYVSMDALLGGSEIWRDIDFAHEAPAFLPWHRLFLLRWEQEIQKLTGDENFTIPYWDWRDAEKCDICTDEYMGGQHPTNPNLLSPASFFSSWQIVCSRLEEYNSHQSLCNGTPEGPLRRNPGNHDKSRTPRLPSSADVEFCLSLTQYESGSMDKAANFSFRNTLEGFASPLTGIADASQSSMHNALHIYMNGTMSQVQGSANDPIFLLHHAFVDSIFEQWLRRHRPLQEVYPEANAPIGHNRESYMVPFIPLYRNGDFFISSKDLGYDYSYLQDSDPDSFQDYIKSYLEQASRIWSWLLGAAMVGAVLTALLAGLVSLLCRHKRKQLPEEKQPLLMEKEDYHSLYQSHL
Nature of the experiment: Binding affinity to human tyrosinase expressed in mouse B16F10 cells at 10 uM by fluorophore based flow cytometry assay. The conditions noted are these: B16-F10.

The target in experiment [2] is T1, Tyrosinase (Homo sapiens). Kind of experiment: Binding affinity to human tyrosinase up to 100 uM by ELISA. The note with it: dose microM <=100. The method, boiled down:
(§1)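 Wells are coated overnight at 4 °C with 100 nM hTYR or hTYRP1 in PBS and blocked with 4% milk-PBS for 30–45 min. A serial dilution of fluorescein-ligand conjugate is added for 45 min in the dark. Detection uses 200 nM anti-fluorescein IgG, then protein A-HRP (1:1000), each for 45 min with washes between. Absorbance is read at 450 and 620 nm, and values are fitted.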
In general terms: ELISA stands for enzyme-linked immunosorbent assay.

Experiment [3] addresses 5,6-dihydroxyindole-2-carboxylic acid oxidase (Homo sapiens) (UniProt P17643). Kind of experiment: Binding affinity to human tyrosinase related protein 1 up to 100 uM by ELISA. The note with it: dose microM <=100. In short, it runs like this: as §1
The target is the same in experiment [4]. Kind of experiment: Binding affinity to human tyrosinase related protein 1 expressed in mouse B16F10 cells at 10 uM by fluorophore based flow cytometry assay. The note with it: B16-F10. For orientation: In flow cytometry, cells or beads pass a laser one at a time.
The target of experiment [5] is T1, Tyrosinase (Homo sapiens). Kind of experiment: Binding affinity to human tyrosinase at 50 uM at pH 6.8 by enzymatic assay. In short, it runs like this: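 Human tyrosinase intramelanosomal domain (residues 19–456), 200 nM, with 1 mM L-DOPA and 4 mM MBTH in PBS pH 6.8 with 1% DMSO at 25 °C. Dopaquinone-MBTH absorbance at 490–510 nm is recorded over 10 min, in duplicate, and the OD–time slope is taken by linear regression. Single-point tests use a fixed 50 µM inhibitor. IC50 comes from fitting the slope against inhibitor concentration.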

For experiment [6], the target named is 5,6-dihydroxyindole-2-carboxylic acid oxidase (Homo sapiens) (UniProt P17643). Kind of experiment: Binding affinity to human tyrosinase related protein 1 up to 10 uM by fluorescence polarization analysis. The conditions noted are these: dose microM <=10. In short, it runs like this:
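hTYRP1 intramelanosomal domain (residues 25–471) is serially diluted 1:1 and incubated with 50 nM fluorescein-conjugated ligand in PBS pH 7.4. Fluorescence anisotropy is read in triplicate and anisotropy values are fitted against protein concentration.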
(In general: In fluorescence polarisation assays a small probe gives low polarisation when free and higher when bound to something large.)

Chain of 5,6-dihydroxyindole-2-carboxylic acid oxidase (Homo sapiens) (P17643 whole entry, the tested form may be a part): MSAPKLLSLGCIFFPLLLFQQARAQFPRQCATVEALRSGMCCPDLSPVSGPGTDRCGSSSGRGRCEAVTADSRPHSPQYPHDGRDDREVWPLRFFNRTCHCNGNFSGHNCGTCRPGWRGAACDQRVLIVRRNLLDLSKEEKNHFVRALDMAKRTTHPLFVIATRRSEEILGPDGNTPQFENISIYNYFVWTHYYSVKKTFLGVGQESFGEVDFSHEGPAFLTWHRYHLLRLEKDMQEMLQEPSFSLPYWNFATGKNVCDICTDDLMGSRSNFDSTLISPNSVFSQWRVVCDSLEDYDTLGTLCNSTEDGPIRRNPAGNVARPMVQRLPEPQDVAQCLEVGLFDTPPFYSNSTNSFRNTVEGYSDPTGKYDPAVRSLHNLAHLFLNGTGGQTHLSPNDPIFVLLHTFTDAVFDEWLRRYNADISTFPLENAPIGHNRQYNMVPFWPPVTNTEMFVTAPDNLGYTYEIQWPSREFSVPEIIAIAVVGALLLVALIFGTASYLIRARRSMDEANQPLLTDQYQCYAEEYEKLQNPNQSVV

Regarding `N=C(N)NCCC[C@@H](NC(=O)[C@@H](CC(=O)O)NC(=O)[C@H](CCCCNC(=O)CCCCCNC(=O)CCCCn1cc(CCCC(=O)Nc2nc(-c3ccc(O)cc3O)cs2)nn1)NC(=O)CCCCCNC(=O)CCCCn1cc(CCCC(=O)Nc2nc(-c3ccc(O)cc3O)cs2)nn1)C(=O)N[C@H](CC(=O)O)C(=O)NCCCCCC(=O)NC(CSC1CC(=O)N(c2ccc3c(c2)C(=O)OC32c3ccc(O)cc3Oc3cc(O)ccc32)C1=O)C(=O)O` (single isomer, unassigned), the outcome in experiment [1], in experiment [2], in experiment [3] and in experiment [4] was Active.

On to `CN(C)c1ccc(CC(=O)N[C@@H](CCC(N)=O)C(=O)NCc2ccccc2N2CCCC2)cc1`, for which the result in experiment [5] was Active. As for `CN(C)c1ccc(CC(=O)N[C@@H](CCC(=O)NCCCCC(NC(=S)Nc2cccc3c2C(=O)OC32c3ccc(O)cc3Oc3cc(O)ccc32)C(=O)O)C(=O)NCc2ccccc2N2CCCC2)cc1` (stereo not given in full), the result in experiment [6] was Active. For `CN(C)c1ccc(CC(=O)N[C@H](CCC(N)=O)C(=O)NCc2ccccc2N2CCCC2)cc1`, in experiment [5], the outcome was Active. With `CN(C)c1ccc(CC(=O)N[C@H](CCC(=O)NCCCCC(NC(=S)Nc2cccc3c2C(=O)OC32c3ccc(O)cc3Oc3cc(O)ccc32)C(=O)O)C(=O)NCc2ccccc2N2CCCC2)cc1` (stereo not given in full), the outcome in experiment [6] was Active. On to `N=C(N)NCCC[C@@H](NC(=O)[C@@H](CC(=O)O)NC(=O)CCCCn1cc(CCCC(=O)Nc2nc(-c3ccc(O)cc3O)cs2)nn1)C(=O)N[C@H](CC(=O)O)C(=O)NCCCCCC(=O)NC(CSC1CC(=O)N(c2ccc3c(c2)C(=O)OC32c3ccc(O)cc3Oc3cc(O)ccc32)C1=O)C(=O)O` (single isomer, unassigned), for which the outcome in experiment [1], in experiment [2], in experiment [3] and in experiment [4] was Active. On to `CN(C)c1ccc(CC(=O)N[C@H](CCC(N)=O)C(=O)NCc2cccc(N3CCOCC3)c2)cc1`, for which the outcome in experiment [5] was Active. Turning to `CN(C)c1ccc(CC(=O)N[C@@H](CCC(N)=O)C(=O)NCc2cccc(N3CCOCC3)c2)cc1`, the outcome in experiment [5] was Active. As for `N=C(N)NCCC[C@@H](NC(=O)[C@@H](CC(=O)O)NC(=O)[C@H](CCCCNC(=O)[C@H](CCCCNC(=O)CCCCCNC(=O)CCCCn1cc(CCCC(=O)Nc2nc(-c3ccc(O)cc3O)cs2)nn1)NC(=O)CCCCCNC(=O)CCCCn1cc(CCCC(=O)Nc2nc(-c3ccc(O)cc3O)cs2)nn1)NC(=O)[C@H](CCCCNC(=O)CCCCCNC(=O)CCCCn1cc(CCCC(=O)Nc2nc(-c3ccc(O)cc3O)cs2)nn1)NC(=O)CCCCCNC(=O)CCCCn1cc(CCCC(=O)Nc2nc(-c3ccc(O)cc3O)cs2)nn1)C(=O)N[C@H](CC(=O)O)C(=O)NCCCCCC(=O)N[C@@H](CSC1CC(=O)N(c2ccc3c(c2)C(=O)OC32c3ccc(O)cc3Oc3cc(O)ccc32)C1=O)C(=O)O` (stereo not given in full), the result in experiment [1], in experiment [2], in experiment [3] and in experiment [4] was Active. Take `CN(C)c1ccc(CC(=O)N[C@@H](CCC(N)=O)C(=O)N2CCCN(c3ccc(F)cc3)CC2)cc1`: in experiment [5], the outcome was Active. As for `CN(C)c1ccc(CC(=O)N[C@H](CCC(N)=O)C(=O)N2CCCN(c3ccc(F)cc3)CC2)cc1`, the outcome in experiment [5] was Active.
